Source: the EternaBench riboswitch data

Test system: MS2 coat protein
Assay: apparent Kd, MS2 coat protein; higher = weaker binding; RNA-MaP array; FMN 200 µM where present
Procedure, shortened: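 Green signal from SNAP-549-labelled MS2 coat protein was normalised to red-channel RNA signal and to the median Fmax of control clusters. The protein was titrated from 0.7 or 1.5 nM, doubling to 3 µM, without and then with constant ligand, over designs transcribed by stalled E. coli RNA polymerase on Illumina sequencing-chip clusters, in 100 mM Tris-HCl pH 7.5, 80 mM KCl, 4 mM MgCl2, BSA, DTT, yeast tRNA and Tween-20. The apparent Kd is the median of filtered per-cluster binding-curve fits.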

[1] = designed as: OFF switch for flavin mononucleotide, no ligand
[2] = ligand present: flavin mononucleotide, designed as: OFF switch for flavin mononucleotide
[3] = designed as: ON switch for flavin mononucleotide, no ligand
[4] = ligand present: flavin mononucleotide, designed as: ON switch for flavin mononucleotide

Row | Sequence | apparent Kd [1] [nM] | apparent Kd [2] [nM] | apparent Kd [3] [nM] | apparent Kd [4] [nM]
1 | CAUUGACAUGAGGAUCACCCAUGUCAGGAUAUGCUUCAUGACACGAAAGUGUCAUGAAGCAGAAGGGACAUGCC | 19.4 | 31.8 | – | –
2 | GAAAACGCAGAGGAUAUUUCAGAUCCUAGCUGCAAAGAAGGCUGCACAUGAGGAUCACCCAUGUGGUCCUGAAG | 65.1 | 155 | – | –
3 | GUCUCACAUGAGGAUCACCCAUGUGAGGAUAUGGAUUCGCUGGCCGUAGCCAGUGGAUCCAGAAGGCGCGUGAU | 59.1 | 58.8 | – | –
4 | UUUUUUGUAGUGAGGAUAUCGUUGUGGAUGUGGAUCGAGAAGGCACAUGAGGAUCACCCAUGUUAGUUGUGGUU | 155 | 216 | – | –
5 | AUCAGCUCGUCAGGAUAUACGUCACUGCGUCAUCAGUGUGGUAAGAUCACAUGAGGAUCACCCAUGUAGAAGGGACGAGCUGAU | 15.5 | 234 | – | –
6 | GUCAGCUCGUGAGGAUAUACAACACUGCUUCGGCAGUGUAUUAAGAUCACAUGAGGAUCACCCAUGUAGAAGGCUCGAGCUGAU | 14.6 | 271 | – | –
7 | CUAUAGAUAUCAGGAUAUCUAUUUCCAACAUGAGGAUCACCCAUGUUGAGGAUCACCCAUGUAAAGGAGAAGGGAUAUCUAUAG | – | – | 69.1 | 16.4
8 | GUGGUACAUGAGGAUCACCCAUGUUAGGAUAUCGCGUGAGGUUUUACUUCCACACACACGAGAAGGGACGUCUU | 44.3 | 36.2 | – | –
9 | GGACGUGUCGUUUACAUGAGGAUCACCCAUGUCGAUAGACAUGAGGAUAUGGAUCCGAAUCGGAUCCAGAAGGCAUGCACGUCC | – | – | 260 | 26.8
10 | AGUACCAUGUAGAAGGGAUAUCUCAAAGAGAUAUCAGGAUAUACAUGAGGAUCACCCAUGUAAAUGUACUCCAGGAAACUGGAA | 19.8 | 55.3 | – | –
11 | AGCCAGGACGGGUGCCUGAGCGGGAGAAGGUACGAGGGAUCGUCUGGACAUGAGGAUCACCCAUGUAAGGAUAUCCCGCCUAUU | 8.78 | 18.1 | – | –
12 | CGACUGUGAGGAUAUGGUGAGUAGUGCCUGAGCGCUGCUCACCAGAAGGCACAUGAGGAUCACCCAUGUAUGAC | 110 | 214 | – | –
13 | UUUUAACAUGAGGAUCACCCAUGUGAGGAUAUCGUUUUUUUUAUUAAUAUUAAUAAAACGAGAAGGCACAUUUU | 149 | 149 | – | –
14 | CCCAUGUGUGUGAGGAUAUGGUCAGUCAUACUCGGCCAGAAGGCACAUGAGGAUCACCCAUGUGGCCUCUCAUC | 17 | 17.8 | – | –
15 | GUCAGCUCGUGAGGAUAUACAACACUGCUUCGGCAGUGUAUUAAGAUCACAUGAGGAUCACCCAUGUAGAAGGAACGAGCUGAU | 7.52 | 24.2 | – | –
16 | AAAUAGCAUGAGGAUAUUGGACUGGAUUCAGUACGAGAAGGCAUGACAUGAGGAUCACCCAUGUUUUGUUGGGA | 51.7 | 202 | – | –
17 | AUAUGACAUGAGGAUCACCCAUGUGAGGAUAUAUGCGCAGGUCCAGGGACGGCUGUGCAUAGAAGGUGCUUGGG | 307 | 268 | – | –
18 | GACUUGUUAGGAUAUCUUACUUUUGCAUCAUAGUAACCAUUGGAGAAGGGACAUGAGGAUCACCCAUGUUUGGU | 34.7 | 35 | – | –
19 | CGUUGGUCAGGAUAUGGUGGGCUGGUCGCGCGGCCGGGUGGCUAGAAGGGACAUGAGGAUCACCCAUGUACGGC | 21.5 | 40.5 | – | –
20 | AAAGACAUGAGGAUCACCCAUGUCGGUAUAACUUAAGCGUCACAGGAUAUGUUACGAAAUUAUGGACAGAAGGGUGAGCUGUGG | – | – | 23.8 | 9.02
21 | ACCUCACAUGAGGAUCACCCAUGUCAGGAUAUUCAAACAGGCGGAACUCCGCCUUCUCGAAGAAGGGACAUUAA | 16.2 | 72.4 | – | –
22 | AUUAUAUAGGAAGGAUAUAGAAUAUUAUUUUAACAUGAGGAUCACCCAUGUAACCUUAUGUGUAGCUAGAAGGUCCAUUUAUUA | 97.5 | 153 | – | –
23 | ACAUGAGGAUGAGGAUAUUCAUCCAUGAGGAUAGAAGAAGGCAUACAUGAGGAUCACCCAUGUAUACACAUGAGGAUCCCUUAU | 44.5 | 121 | – | –
24 | GUGCUACAGCUGCGCACGAGACAUGAGGAUCACCCAUGUGACAGAAGGGACUUGUUAAAGGUAGGUCAGGAUAUGUCUUAAAAG | – | – | 148 | 44.2
25 | GCGAUUUUGUAAGGAUAUACACCAGUUUCAAGUGUAGAAGGUACUUACAUGAGGAUCACCCAUGUAUACUUGGAUAAUAGUCGC | – | – | 17.4 | 17.5
26 | CUUCGUAUAGAGGAUAUAGGAUACUGCGGUGUCCUAGAAGGCUGUACAUGAGGAUCACCCAUGUACUUCAGAUC | 12.6 | 17.9 | – | –
27 | GGUGUGAGGCAGGAUAUGCUAUAUGUAAGUAAUGCAGAAGGGUCUACAUGAGGAUCACCCAUGUGUGCGGUAGA | 105 | 311 | – | –
28 | GCCAUCGCAUGAGGAUAUAAUCGGGUUUCCCGUUUAGAAGGCAUGUCAUAAGACAUGAGGAUCACCCAUGUAGUUAAGAUGGCA | – | – | 471 | 27

Row | Sequence | apparent Kd [1] [nM] | apparent Kd [2] [nM] | apparent Kd [3] [nM] | apparent Kd [4] [nM]
29 | AUUGUUCGAGAGAAGGGAACAUGAGGAUCACCCAUGUUACCUCACCUGGUGACGGAACUCCAAGUUCAGGAUAUCUCGAGCGAU | 5.63 | 8.59 | – | –
30 | UAUGUUGUUGUGAGGAUAUACUUUGUUUGGUCGUAGUAGAAGGCACAUGAGGAUCACCCAUGUAGAUUUUUGGU | 19.4 | 24.8 | – | –
31 | CCGUCCUGAGGAUAUCCACCCUCAUACAUGAGGAUCACCCAUGUUCACCUUUGGGUUCCCGGAGAAGGCAGUUUUC | 80.2 | 109 | – | –
32 | GAGCUAUGAGGAUAUGCAUAGAUACGGAUUCGUGUAGUACUACAUGAGGAUCACCCAUGUAGAAGGCGUGGCUG | 18.5 | 20.5 | – | –
33 | UUGAAUUGAAACAUGAGGAUCACCCAUGUGUCAUAAUUGACAUAGGAUAUGCUUAUACUUUUAAAGCAGAAGGAUGACGAUACU | – | – | 23.8 | 8.8
34 | UGAGUGCGUGUUAGGAUAUGGUUUGGUAUUUCGGGCUAGAAGGGACAUGAGGAUCACCCAUGUAAUUGAUAGGU | 47 | 53 | – | –
35 | CGAUUAUUGAUCCAUUUUUUCAACAUGAGGAUCACCCAUGUGCAGGAUAUCGUGAUUAUUAUCAACGAGAAGGGCAAAUUCACG | 49.5 | 145 | – | –
36 | AUCAUGUAAGGAUAUCUGACAUGUGACUUCGGUCACUGUUCAGAGAAGGUACAUGAGGAUCACCCAUGUAGAAC | 76.7 | 78.6 | – | –
37 | GGCGGCGCGGGCCACCGCAGAACCAGAAGGACAUGAGGAUCACCCAUGUAACAAAACAGGGCGGUGUAGGAUAUGGCAGACCCG | 14.5 | 29.7 | – | –
38 | ACAUGUAAUGUAGGAUAUUUUACACAUGAGGAUCACCCAUGUGACCAGAGGCUUUGCUAUGAGUAAAAGAAGGGUAUGUACAUG | 61.8 | 60.4 | – | –
39 | GCACCUCUAUUUGAACCGAUACGAACAUGAGGAUCACCCAUGUAGGAUAUGCUAAAAGUUGUGUUGCAGAAGGACAUUUAGUGC | 10.7 | 10.5 | – | –
40 | AGCCAAAUAGGAUAUGCCCGGGAUAACAUGAGGAUCACCCAUGUGACCGAUUCAUGUCCUGCAGAAGGAUUUGGGA | 13.2 | 24.4 | – | –
41 | GCAUUGAUAACAGGAUAUAUGUAUCCUACAUGAGGAUCACCCAUGUAGGUGAUCAGCCGCGAUAAGUAGAAGGGUUAUCAAUGC | – | – | 18 | 13.7
42 | UCAUGAAGGGCAGGAUAUGGACAUGAGGAUCACCCAUGUACAUGGGAUAAUAUACUAAAUUAAUACUAGAAGGGUUACAUAAAU | 37.2 | 24.6 | – | –
43 | GUAGUGUAUGUAGGAUAUGUGAAGGAAACAUUUACAGAAGGACAUGAGGAUCACCCAUGUAUUACAGUCAGCAAUCUGACUGUU | 23.6 | 41.2 | – | –
44 | GUAGCUAUUAUUAUACAUGAGGAUCACCCAUGUUACAUGUGUAAGGAUAUUGAAGUUAUUAUUAUCAAGAAGGUACUAUGCUAC | – | – | 15.5 | 8.71
45 | GCGCUGCGUCAGAAGGGCCGAAAAGAGAAGACGGCAGGAUAUGACAUGAGGAUCACCCAUGUACACGUCGCCGUGGGUGUUGGA | 57.9 | 65 | – | –
46 | ACAUACUUUCGAGGAUAUCGGUGAUAUAUUUAACGAGAAGGCGAUAAAAGAUAUAAACUUAUAGACAUGAGGAUCACCCAUGUA | – | – | 27.4 | 27.1
47 | UUAAAUCAUGUAGGAUAUGCAUGGCGAAGCUACGCAGAAGGACAUGAGGAUCACCCAUGUUAUAGCUACCCAGAACGGUGGCAA | 75.5 | 267 | – | –
48 | UGUCUAUAUGAAGGAUAUCUAAGCAUAAACCGUAGAGAAGGUCAAUAGUACAUGAGGAUCACCCAUGUUGGGAUUGAUGGGUUU | 25.3 | 38.6 | – | –
49 | GUCAUGUUAGGAUAUCUAACAUGUGACUUCGGUCACUGUCCAGAGAAGGAACAUGAGGAUCACCCAUGUUGGAC | 14.7 | 15.9 | – | –
50 | UAUCCGUCAGUAGGAUAUAUGCCGAGUCAUUGCAUAGAAGGACUGACAUGAGGAUCACCCAUGUCAGAUUGCGCUGGUCUUCCG | 6.24 | 6.68 | – | –
51 | AUAUAUAGUGUGAGGAUAUGCUGGUCCUUGGAUCAGCAGAAGGCACAUGAGGAUCACCCAUGUAGUUUAUUUUG | 17.5 | 77 | – | –
52 | AUGGAUAUCACAGGAUAUGAUAUGGAUACCAUAUCAGAAGGGUGAUCCAUCCUCUGUAAAUACAUGAGGAUCACCCAUGUGUCC | – | – | 15.6 | 15.6
53 | GAGUCACUAUUAGAACCGAUACGAACAUGAGGAUCACCCAUGUAGGAUAUGCUAAAAGUUGUGUUGCAGAAGGACAUUUAUCGC | 9.81 | 9.06 | – | –
54 | AAUUAGGUCACAGGAUAUACAACAUCCAAUGCUGUAGAAGGGUGUCACAAUCAUAGCUGACAUGAGGAUCACCCAUGUAUCCAC | – | – | 202 | 106
55 | UGUCGGAGCAGAGGAUAUUACAUGAGGAUCACCCAUGUAUGAACCAUUAGCUGGAAACAGCAAUGUAAGAAGGCUGCUCCGACA | 5.37 | 10.4 | – | –
